Bioassay records (PubChem)
H69AR growth 86K: proliferation blockers of H69AR lung cancer cells, primary screen, cell-based, human, 86K library; AID 598, 2007; H69AR lung tumor viability, ATP luminescence, 72 h; hits give low values; actives 6% (n = 85,000); viability, % at 10 µM;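 active = viability at or below 40%; inactive = viability above 40%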;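 also: multidrug resistant small cell line overexpressing MRP-1 efflux transporter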
Fibroblast inh: antiproliferative effect on LL 47 fibroblasts – human, LL 47 cells, CellTiter-Glo luminescence, primary screen; LL 47 human lung fibroblast viability, ATP luminescence; hits give low values; viability, % at 10 µM; actives 1.1% (n = 85,000); AID 719, 2007;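 active = viability at or below 50% in the single dose screen; inactive = viability above 50%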;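 also: compound exposure lasted 72 h before the ATP readout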
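Test system: LL 47 human lung fibroblasts; Quantity: 1,150 cells/well; Buffer or medium: IMEM plus 15% FBS; Dosing: tenfold compound dosing solution, DMSO at 0.1%; Timing: overnight cell rest, 72 h compound treatment at 37 °C; Detection: ATP-based CellTiter-Glo luminescent readout; Read-out basis: viability percentage against median untreated-cell control; Controls: cell-only wells, no compound.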
HUVEC inhibit: inhibitors of HUVEC proliferation, primary screen, cell-based, 384-well; CellTiter-Glo luminescence, 72 h; hits give low values; viability, % at 10 µM (by protocol); actives 1.1% (n = 86,000); AID 648, 2007;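 active = viability at or below 30%; inactive = viability above 30%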
bCat KO growth: primary screen for growth suppressors in beta-catenin knockout HCT116 cells (colon tumor, human); HCT116 beta-catenin knockout viability, CellTiter-Glo, 60 h; hits give low values; viability, % at 10 µM; actives 1.5% (n = 140,000);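 active = viability at or under a set limit, the compound median less 4 SD, cut at about 6% in these data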
PTEN del growth: growth suppression of PTEN-null HCT116, primary screen, cell-based, CellTiter-Glo. viability, % at 10 µM. HCT116 PTEN-null viability, 60 h; hits give low values. AID 827, 2007. actives 1.2% (n = 140,000);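 active = viability at or below a set limit, 4 SD under the median of all tested compounds, cut at about 3.7% in these data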;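 also: PTEN knockout HCT116 line with beta catenin targeted HCT116 as companion control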
A number is an active result. Many of the other results were omitted from the sample, so hits are more common in it than they were.

What do the screens show for `COc1ccccc1NC(=O)c1ccc(-c2ccc(Br)cc2)o1`?
H69AR growth 86K: 19; Fibroblast inh: inactive; HUVEC inhibit: inactive; bCat KO growth: inactive; PTEN del growth: inactive

What do the screens show for `CCOc1cc(/C=N/NC(=O)Cn2nc([N+](=O)[O-])cc2C)cc(Br)c1OCc1ccccc1C`?
H69AR growth 86K: 0.6; Fibroblast inh: 5.9; HUVEC inhibit: 3.6; bCat KO growth: 1.5; PTEN del growth: 2.1

How did Cc1ccc2nc(NC(=O)CSc3nc4ccccc4o3)sc2c1 do in these assays?
H69AR growth 86K: inactive; Fibroblast inh: inactive; HUVEC inhibit: inactive; bCat KO growth: inactive; PTEN del growth: inactive

Results for CCOC(=O)/C=c1\s/c(=C\c2c(OCC)ccc3ccccc23)c(=O)n1CC(=O)NCC1CCCO1 (configuration not stated) ?
H69AR growth 86K: 30; Fibroblast inh: inactive; HUVEC inhibit: inactive; bCat KO growth: inactive; PTEN del growth: inactive

What do the screens show for `CC(=O)Nc1ccc(SCC(=O)N(CCC#N)c2ccc(C)cc2)cc1`?
H69AR growth 86K: 33; Fibroblast inh: inactive; HUVEC inhibit: inactive; bCat KO growth: inactive; PTEN del growth: inactive

How did COC(=O)c1cc(=O)nc2sc(-c3cccs3)nn12 do in these assays?
H69AR growth 86K: inactive; Fibroblast inh: inactive; HUVEC inhibit: inactive; bCat KO growth: inactive; PTEN del growth: inactive

Results for CC(C)N1CCc2c(sc(NC(=O)c3ccc(S(=O)(=O)N4CCOCC4)cc3)c2C#N)C1 ?
H69AR growth 86K: inactive; Fibroblast inh: inactive; HUVEC inhibit: inactive; bCat KO growth: inactive; PTEN del growth: inactive

What do the screens show for `CN1CCN(C(=O)CSc2nc(-c3cccs3)ccc2C#N)CC1`?
H69AR growth 86K: inactive; Fibroblast inh: inactive; HUVEC inhibit: inactive; bCat KO growth: inactive; PTEN del growth: inactive

What do the screens show for `Cc1ccc(Cc2nnc3n(-c4ccccc4)nc(C(=O)c4ccccc4)n3c2=O)cc1`?
H69AR growth 86K: 21; Fibroblast inh: inactive; HUVEC inhibit: inactive; bCat KO growth: inactive; PTEN del growth: inactive

How did CCc1cc2c(=O)[nH]c(N3CCCC3)nc2s1 do in these assays?
bCat KO growth: inactive; PTEN del growth: inactive

What do the screens show for `COc1ccccc1N1CCN(c2cc(C)nc3nc(C)nn23)CC1`?
H69AR growth 86K: 40; Fibroblast inh: inactive; HUVEC inhibit: inactive; bCat KO growth: inactive; PTEN del growth: inactive

Results for c1ccc(-n2ncc3c2ncn2nc(CSc4nc5ccccc5s4)nc32)cc1 ?
H69AR growth 86K: 28.7; Fibroblast inh: inactive; HUVEC inhibit: inactive

Results for CN(C)CCC(=O)c1ccc(Cl)cc1 ?
H69AR growth 86K: 18.8; Fibroblast inh: inactive; HUVEC inhibit: inactive; bCat KO growth: inactive; PTEN del growth: inactive

What do the screens show for `COc1cccc(NCc2cc3c(C(C)(C)C)nn(-c4ccccc4)c3[nH]c2=O)c1`?
H69AR growth 86K: inactive; Fibroblast inh: inactive; HUVEC inhibit: inactive; bCat KO growth: inactive; PTEN del growth: inactive

What do the screens show for `Cc1cc(C)n(-c2nnc(C)n2/N=C/c2ccccc2F)n1`?
H69AR growth 86K: inactive; Fibroblast inh: inactive; HUVEC inhibit: inactive; bCat KO growth: inactive; PTEN del growth: inactive

Results for CCCc1cc(-c2nc(N)ncc2-c2ccc3c(c2)OCCCO3)c(O)cc1OC ?
H69AR growth 86K: 28.1; Fibroblast inh: inactive; HUVEC inhibit: inactive; bCat KO growth: inactive; PTEN del growth: inactive

Results for O=C1c2ccccc2-c2onc3ccc(Oc4ccccc4)c1c23 ?
H69AR growth 86K: 2.1; Fibroblast inh: 2.8; HUVEC inhibit: 4.4; bCat KO growth: 1.9; PTEN del growth: 1.5

What do the screens show for `CC1(C)CC(=O)C2=C(C1)N(c1ccccc1)C(N)=C(C#N)C2c1ccccc1` (configuration not stated)?
H69AR growth 86K: inactive; Fibroblast inh: inactive; HUVEC inhibit: inactive; bCat KO growth: inactive; PTEN del growth: inactive

Results for Cc1cc2c(cc1C)CSC(c1c(O)ccc3ccccc13)SC2 ?
H69AR growth 86K: 1.6; Fibroblast inh: inactive; HUVEC inhibit: 1.7; bCat KO growth: 4.6; PTEN del growth: inactive

What do the screens show for `CCCc1nc2ccccc2c(C(=O)OCC(=O)Nc2cccc(S(=O)(=O)N3CCOCC3)c2)c1CC`?
H69AR growth 86K: 35; Fibroblast inh: inactive; HUVEC inhibit: inactive; bCat KO growth: inactive

How did Cc1ccc(NCc2nnc(SCC(=O)N3c4ccccc4Sc4ccccc43)o2)c(C)c1 do in these assays?
bCat KO growth: inactive; PTEN del growth: inactive

How did CSc1nnc2c3cc(F)ccc3n(Cc3ccccc3)c2n1 do in these assays?
H69AR growth 86K: 33.5; Fibroblast inh: inactive; HUVEC inhibit: inactive

What do the screens show for `CCc1ccccc1OCc1nnc(N)s1`?
H69AR growth 86K: inactive; Fibroblast inh: inactive; HUVEC inhibit: inactive; bCat KO growth: inactive; PTEN del growth: inactive

What do the screens show for `CCOc1ccc(C(=O)C(CCC(CN(C)C)C(=O)c2ccc(OCC)cc2)CN(C)C)cc1` (configuration not stated)?
bCat KO growth: 1.1; PTEN del growth: 1.3

What do the screens show for `O=C(O)CCC(=O)CCC(=O)c1ccc(Cl)cc1`?
H69AR growth 86K: inactive; Fibroblast inh: inactive; HUVEC inhibit: inactive; bCat KO growth: inactive; PTEN del growth: inactive

What do the screens show for `Cc1ccc(/C=C/C(=O)c2ccccc(=O)c2O)c(C)c1`?
bCat KO growth: 4.2; PTEN del growth: inactive

Results for O=C(Nc1ccc(Cl)c(Cl)c1)Nc1ccc(Br)cc1F ?
bCat KO growth: 4.9; PTEN del growth: inactive

Results for Cc1ccc(C(=O)NN(CCC(=O)NC(C)(C)C)C2=NS(=O)(=O)c3ccccc32)cc1 ?
bCat KO growth: inactive; PTEN del growth: inactive

What do the screens show for `COc1ccc2ccccc2c1C(=O)/C=C\c1ccoc1`?
bCat KO growth: inactive; PTEN del growth: inactive

Results for COc1ccc(-n2ncc3c(NCc4ccco4)ncnc32)cc1 ?
H69AR growth 86K: inactive; Fibroblast inh: inactive; HUVEC inhibit: inactive; bCat KO growth: inactive; PTEN del growth: inactive

How did COc1ccc2c(C)nc(Nc3nc(C)cc(=O)[nH]3)nc2c1 do in these assays?
H69AR growth 86K: 22.7; Fibroblast inh: 8.6; HUVEC inhibit: 2.6

What do the screens show for `C=C(C)C1CCC(C)=C1COC(=O)Nc1ccccc1` (configuration not stated)?
bCat KO growth: inactive; PTEN del growth: inactive

How did O=C(Nc1ccc(Cl)cc1)Nc1nnc(CSCc2ccc(Cl)cc2)s1 do in these assays?
bCat KO growth: inactive; PTEN del growth: inactive

What do the screens show for `Cc1nc2ccccc2nc(C)c1=NOCc1ccccc1Cl`?
bCat KO growth: inactive; PTEN del growth: inactive
